# Assay results from PubChem BioAssay AID488804 (Broad Institute, 2010).
# Calls of active or inactive are those of the source.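 The calls were made as follows: active = luminescence cut by over half relative to the proteasome inhibitor control, with potency below ten times the top valid dose; inactive = no activity, or signal change in the wrong direction.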
# Target: 26S proteasome chymotrypsin-like activity (human)
# Assay: proteasome function in U2OS cells – cell-based, luminescence, dry powder, set 2, counter-screen, dose response (AID 488804)
# Details: Proteasome-Glo chymotrypsin luminescence
# Method in brief: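 material = human U2OS osteosarcoma cells, proteasome chymotrypsin-like activity | amount = 2,500 U2OS cells per well | dosing = Eight-point threefold dilution series, 16.5 mM top stock | incubation = 24 h cell culture, 4 h compound exposure, 2 h reagent | technique = Proteasome-Glo chymotrypsin luminescence | control set = MG132 positive control | replicates = duplicates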
row,AC50 [µM],Structure (SMILES)
1,6.99,O=C(Nc1cn2ccccc2n1)c1cc(-c2ccccc2)on1
2,38,CCCCNC(=O)c1cc(-c2ccccc2)on1
3,23.5,O=C(Nc1ncc2ccccc2n1)c1cc(-c2ccccc2)on1
4,2.63,Cc1cccc(NC(=O)c2cc(-c3ccccc3)on2)n1
5,38,O=C(Nc1ncc(-c2ccccc2)o1)c1cc(-c2ccccc2)on1

# Same assay, conditions: Proteasome-Glo chymotrypsin luminescence, at 38 µM (top of the series)
row,Structure (SMILES),"activity change, negative = inhibition"
1,c1ccc(-c2nnc(-c3ccccn3)nc2Nc2cnc3ccccc3n2)cc1,inactive
2,O=C(c1cc(-c2ccccc2)on1)N1CCC(CO)CC1,inactive
3,Cc1ccc(CNc2nc(-c3ccccn3)nnc2-c2ccccc2)cc1,inactive
4,Cc1ccc(Nc2nc(-c3ccccn3)nnc2-c2ccccc2)cn1,inactive
5,Cc1cccc(CNc2nc(-c3ccccn3)nnc2-c2ccccc2)c1,inactive
6,c1ccc(-c2cnc(Nc3nc(-c4ccccn4)nnc3-c3ccccc3)s2)cc1,inactive
7,c1ccc(-c2nnc(-c3ccccn3)nc2NCCN2CCOCC2)cc1,inactive
8,OCC1CCN(c2nc(-c3ccccn3)nnc2-c2ccccc2)CC1,inactive
9,c1ccc(-c2nnc(-c3ccccn3)nc2N2CCN(c3ccncc3)CC2)cc1,inactive
10,c1ccc(CNc2nc(-c3ccccn3)nnc2-c2ccccc2)cc1,inactive
11,c1ccc(-c2nnc(-c3ccccn3)nc2NCC2CCCCC2)cc1,inactive
12,c1ccc(-c2nnc(Nc3nc(-c4ccccn4)nnc3-c3ccccc3)s2)cc1,inactive
13,c1ccc(-c2nnc(-c3ccccn3)nc2Nc2nc3ccccc3s2)cc1,inactive
14,c1ccc(-c2nnc(-c3ccccn3)nc2N2CCC(N3CCOCC3)CC2)cc1,inactive
15,O=C(c1cc(-c2ccccc2)on1)N1CCC(N2CCOCC2)CC1,inactive
16,O=C(NCCCN1CCOCC1)c1cc(-c2ccccc2)on1,inactive

row,Structure (SMILES),"activity change, negative = inhibition"
1,Cc1ccccc1CNc1nc(-c2ccccn2)nnc1-c1ccccc1,inactive
2,C=CCNc1nc(-c2ccccn2)nnc1-c1ccccc1,inactive
3,O=C(c1cc(-c2ccccc2)on1)N1CCC(N2CCCC2)CC1,inactive
4,CN(C)c1nc(-c2ccccn2)nnc1-c1ccccc1,inactive
5,CN1CCN(c2nc(-c3ccccn3)nnc2-c2ccccc2)CC1,inactive
6,Cn1c(-c2ccccc2)cnc1Nc1nc(-c2ccccn2)nnc1-c1ccccc1,inactive
7,OCCCNc1nc(-c2ccccn2)nnc1-c1ccccc1,inactive
8,c1ccc(-c2nnc(-c3ccccn3)nc2NCCCN2CCOCC2)cc1,inactive
9,O=C(NCCN1CCCCC1)c1cc(-c2ccccc2)on1,inactive
10,O=C(NCCN1CCOCC1)c1cc(-c2ccccc2)on1,inactive
11,c1ccc(-c2csc(Nc3nc(-c4ccccn4)nnc3-c3ccccc3)n2)cc1,inactive
12,CC(C)(C)CCNc1nc(-c2ccccn2)nnc1-c1ccccc1,inactive
13,c1ccc(-c2nnc(-c3ccccn3)nc2NCC2CC2)cc1,inactive
14,CN1CCN(C(=O)c2cc(-c3ccccc3)on2)CC1,inactive
15,Cc1cccc(Nc2nc(-c3ccccn3)nnc2-c2ccccc2)n1,inactive

# The remaining lines, values ahead:
row,"activity change, negative = inhibition",Structure (SMILES)
1,inactive,O=C(NCCCn1ccnc1)c1cc(-c2ccccc2)on1
2,inactive,CN(C)CCNC(=O)c1cc(-c2ccccc2)on1
3,inactive,Cn1c(-c2ccccc2)cnc1NC(=O)c1cc(-c2ccccc2)on1
4,inactive,Cn1c(NC(=O)c2cc(-c3ccccc3)on2)nc2ccccc21
5,inactive,O=C(NC1Cc2ccccc2C1)c1cc(-c2ccccc2)on1
6,inactive,O=C(Nc1nnc(-c2ccccc2)s1)c1cc(-c2ccccc2)on1
7,inactive,O=C(c1cc(-c2ccccc2)on1)N1CCN(c2ccncc2)CC1
8,inactive,O=C(NC1CCc2ccccc2C1)c1cc(-c2ccccc2)on1 (centres undefined)
9,inactive,O=C(NCC1CCCCC1)c1cc(-c2ccccc2)on1
10,inactive,O=C(Nc1ccc2ccccc2n1)c1cc(-c2ccccc2)on1
11,inactive,CC(C)(C)CCNC(=O)c1cc(-c2ccccc2)on1
12,inactive,O=C(NCCCCO)c1cc(-c2ccccc2)on1
13,inactive,O=C(Nc1nc2ccccc2s1)c1cc(-c2ccccc2)on1
14,inactive,O=C(NCc1ccccc1)c1cc(-c2ccccc2)on1
15,inactive,O=C(Nc1nc(-c2ccccc2)cs1)c1cc(-c2ccccc2)on1
16,inactive,Cc1ccc(NC(=O)c2cc(-c3ccccc3)on2)cn1
17,inactive,O=C(Nc1cnc2ccccc2c1)c1cc(-c2ccccc2)on1
18,inactive,O=C(NCCCO)c1cc(-c2ccccc2)on1
19,inactive,O=C(c1cc(-c2ccccc2)on1)N1CCc2cccnc21
20,inactive,Cc1cccc(CNC(=O)c2cc(-c3ccccc3)on2)c1
21,inactive,Cc1ccccc1CNC(=O)c1cc(-c2ccccc2)on1
22,inactive,Cc1ccc(CNC(=O)c2cc(-c3ccccc3)on2)cc1
23,inactive,O=C(NCC1CC1)c1cc(-c2ccccc2)on1
